Counter-ions that a name gives are not always drawn.

Ratio and Ki data for 2 compounds are collected here from ChEMBL document CHEMBL1152579, “Substrate specificity effects of lipoxygenase products and inhibitors on soybean lipoxygenase-1” (Bioorg Med Chem, 2009).

For experiment [1], the target named is T1, Seed linoleate 13S-lipoxygenase-1 (Glycine max) (UniProt P08170).
T1 sequence (whole entry): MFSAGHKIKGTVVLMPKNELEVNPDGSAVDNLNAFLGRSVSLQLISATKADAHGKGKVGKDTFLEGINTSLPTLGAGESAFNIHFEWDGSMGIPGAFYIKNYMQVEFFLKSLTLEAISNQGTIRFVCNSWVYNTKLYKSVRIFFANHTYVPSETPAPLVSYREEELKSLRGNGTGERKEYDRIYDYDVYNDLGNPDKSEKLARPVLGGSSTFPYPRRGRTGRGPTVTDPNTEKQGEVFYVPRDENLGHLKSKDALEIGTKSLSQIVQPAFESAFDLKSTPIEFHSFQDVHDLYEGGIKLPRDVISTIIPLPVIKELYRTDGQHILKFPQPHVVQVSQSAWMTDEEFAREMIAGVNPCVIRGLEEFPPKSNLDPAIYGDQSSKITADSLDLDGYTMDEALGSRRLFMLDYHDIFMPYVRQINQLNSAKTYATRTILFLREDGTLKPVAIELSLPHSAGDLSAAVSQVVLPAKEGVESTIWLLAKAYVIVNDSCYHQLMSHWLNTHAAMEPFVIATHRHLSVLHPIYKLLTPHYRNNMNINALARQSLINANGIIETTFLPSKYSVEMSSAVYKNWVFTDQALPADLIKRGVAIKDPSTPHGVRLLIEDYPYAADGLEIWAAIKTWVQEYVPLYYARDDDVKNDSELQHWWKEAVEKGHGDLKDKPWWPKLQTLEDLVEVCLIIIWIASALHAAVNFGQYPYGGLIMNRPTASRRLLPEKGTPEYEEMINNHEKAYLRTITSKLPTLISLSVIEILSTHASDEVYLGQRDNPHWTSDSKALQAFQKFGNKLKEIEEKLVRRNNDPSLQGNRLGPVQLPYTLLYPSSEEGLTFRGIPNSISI
The experiment in a line: Mixed-type inhibition of soybean LO1 assessed as increase in arachidonic acid/linoleic acid ratio at 13 uM by substrate specificity assay.

The target of experiment [2] is T1, Seed linoleate 13S-lipoxygenase-1 (Glycine max). The experiment in a line: Mixed-type inhibition of soybean LO1 assessed as increase in arachidonic acid/linoleic acid ratio at 30 uM by substrate specificity assay.
The target is the same in experiment [3]. As to the kind of experiment: Inhibition of soybean LO1 assessed as increase in non-endogenous arachidonic acid/linoleic acid maximal ratio by substrate specificity assay. In outline:
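Inhibitor titrated into competitive substrate-capture reactions: sLO-1 with 1:1 AA:LA at 1 μM total substrate, 100 mM borate pH 9.2, 22 °C. Product ratio was measured by HPLC at each concentration. The change in (kcat/KM)AA/(kcat/KM)LA ratio was plotted against inhibitor concentration and fit to a saturation curve, giving the maximal ratio at saturation.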

The target is the same in experiment [4]. The experiment in a line: Mixed-type inhibition of soybean LO1 assessed as increase in arachidonic acid/linoleic acid ratio at 65 uM by substrate specificity assay.
The target in experiment [5] is T2, Seed linoleate 13S-lipoxygenase-1 (Glycine max, UniProt P08170).
T2 sequence (P08170 whole entry): T1 sequence (whole entry)
The experiment in a line: Binding affinity to allosteric site of soybean LO1.

For experiment [6], the target named is T1, Seed linoleate 13S-lipoxygenase-1 (Glycine max). The experiment in a line: Allosteric inhibition of soybean LO1 assessed as increase in arachidonic acid/linoleic acid ratio at 0.5 uM by substrate specificity assay.
Experiment [7] has the same target. The experiment in a line: Allosteric inhibition of soybean LO1 assessed as increase in arachidonic acid/linoleic acid ratio at 1 uM by substrate specificity assay.
Experiment [8] addresses T2, Seed linoleate 13S-lipoxygenase-1. The experiment in a line: Binding affinity to soybean LO1.
Experiment [9] has as its target T1, Seed linoleate 13S-lipoxygenase-1 (Glycine max). The experiment in a line: Allosteric inhibition of soybean LO1 assessed as increase in arachidonic acid/linoleic acid ratio at 10 uM by substrate specificity assay.
For experiment [10] the target is unchanged. The experiment in a line: Allosteric inhibition of soybean LO1 assessed as increase in arachidonic acid/linoleic acid ratio at 1 uM by substrate specificity assay.
For experiment [11] the target is unchanged. As to the kind of experiment: Allosteric inhibition of soybean LO1 assessed as increase in arachidonic acid/linoleic acid ratio at 5 uM by substrate specificity assay.
The target is the same in experiment [12]. The experiment in a line: Competitive inhibition of soybean LO1 assessed as increase in arachidonic acid/linoleic acid ratio at 5 uM by substrate specificity assay.

For the compound `CCCCCC/C=C\CCCCCCCCOS(=O)(=O)O`, the Ratio came out at 2.3 in experiment [1], 3 in experiment [2], 7.4 in experiment [3] and 4 in experiment [4]. Also, in experiment [5], the Ki came out at 140 µM.
On to `CCCCCCCC/C=C\CCCCCCCCOS(=O)(=O)O` [OLEYL SULFATE], for which the Ratio worked out at 2.5 in experiment [6]; 3.2 in [7]; 4.8 in experiment [9]; 3.2 in [10]; 5.4 in [3]; 4.8 in [11]. Besides, the Ratio in [12] came to 4.7. The compound also returned an inhibition constant Ki in [8] of 700 nM.
